In ChEMBL document CHEMBL1138529, “Efficacy, pharmacokinetics, and metabolism of tetrahydroquinoline inhibitors of Plasmodium falciparum protein farnesyltransferase” (Antimicrob Agents Chemother, 2007):
Activity calls are given as the source filed them.

Assays:
[1] = system: Plasmodium falciparum; experiment: Antiplasmodial activity against chloroquine-resistant Plasmodium falciparum K1 by [3H]hypoxanthine uptake; format: functional; conditions: read-out: ED50 (the source's name)
Outline: (§1)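 Asynchronous cultures at 0.5% parasitemia and 0.5% hematocrit in RPMI 1640 with 20% heat-inactivated human A+ plasma, exposed to serially diluted inhibitor (top final 5 μM, from DMSO stock) under 5% CO2/5% O2/90% N2 at 37°C for 48 h. [3H]hypoxanthine was then added for 24 h and harvested counts were background-subtracted against DMSO-only controls. ED50 came from linear regression, as the mean of duplicates.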

[2] = target: Kappa-type opioid receptor (Homo sapiens) (UniProt P41145); experiment: Inhibition of kappa opioid receptor at 10 uM
Outline: (§2)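 Radioligand displacement at a contract lab across a panel of 50 receptors, ion channels and transporters, single test concentration 10 μM; loss of specific ligand binding reported as percent, with >50% decrease counted as significant.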

[3] = target: Alpha-2A adrenergic receptor (Homo sapiens) (UniProt P08913); experiment: Inhibition of alpha2 adrenergic receptor at 10 uM; outline: as §2
[4] = system: Rattus norvegicus; experiment: Toxicity in Plasmodium berghei NK65 infected Sprague-Dawley rat assessed as effect on liver enzyme levels at 50 mg/kg, perorally administered every 8 hrs for 3 days; format: organism-based; parameters: dose 50 mg/kg, route oral; conditions: in vivo, po
Outline: (§3)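 Female Sprague-Dawley rats, 10-12 weeks, n = 3 per schedule. Dosed 50 mg/kg by oral gavage every 8 h or every 12 h for 72 h. At the end of dosing, blood was sent to a clinical laboratory for complete blood counts, white cell differentials, electrolytes, glucose, renal function, liver enzymes and cholesterol.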

[5] = target: Histamine H1 receptor (Homo sapiens) (UniProt P35367); experiment: Inhibition of histamine H1 receptor at 10 uM; outline: as §2
[6] = target: Galanin receptor type 2 (Homo sapiens) (UniProt O43603); experiment: Inhibition of Galanin receptor type 2 at 10 uM
Outline: (§4)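 Radioligand displacement screen by a contractor across 50 receptors, ion channels and transporters, test compound at 10 μM; decrease in specific ligand binding expressed as percentage, with >50% decrease taken as significant.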

[7] = target: 5-hydroxytryptamine receptor 7 (Homo sapiens) (UniProt P34969); experiment: Inhibition of 5HT7 receptor at 10 uM; outline: as §4
[8] = system: Plasmodium falciparum; experiment: Antiplasmodial activity against chloroquine-sensitive Plasmodium falciparum 3D7 by [3H]hypoxanthine uptake; format: functional; conditions: read-out: ED50 (the source's name); outline: as §1
[9] = target: Cholecystokinin receptor type A (Homo sapiens) (UniProt P32238); experiment: Inhibition of CCK1 receptor at 10 uM; outline: as §4
[10] = target: Delta-type opioid receptor (Homo sapiens) (UniProt P41143); experiment: Inhibition of delta opioid receptor at 10 uM; outline: as §2
[11] = system: Rattus norvegicus; experiment: Toxicity in Plasmodium berghei NK65 infected Sprague-Dawley rat assessed as effect on electrolyte levels at 50 mg/kg, perorally administered every 12 hrs for 3 days; format: organism-based; parameters: dose 50 mg/kg, route oral; conditions: in vivo, po; outline: as §3
[12] = target: C-C chemokine receptor type 1 (Homo sapiens) (UniProt P32246); experiment: Inhibition of CCR1 receptor at 10 uM; outline: as §4
[13] = Cmax in Sprague-Dawley rat at 50 mg/kg, po; format: ADME, organism-based; parameters: dose 50 mg/kg, route oral; conditions: in vivo
Outline: (§5)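 50 mg/kg by oral gavage in 3% EtOH-7% Tween 80-90% normal saline to groups of three females (BALB/c mice, 8–10 weeks, tail bleed; Sprague-Dawley rats, 10–12 weeks, saphenous vein). Plasma extracted with acetonitrile/internal standard, LC/MS; means of three animals. Oral elimination half-life depends on absorption rate as well as elimination.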

[14] = Inhibition of Sodium channel site 2 at 10 uM
Outline: (§6)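 Radioligand displacement screen at a 10 μM test concentration, run by a contract lab across a panel of 50 receptors, pharmacologically active ion channels and transporters. The read-out is the decrease in specific radiolabeled ligand binding, expressed as a percentage. A decrease above 50% was considered significant.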

[15] = system: Plasmodium falciparum; experiment: Antiplasmodial activity against Plasmodium falciparum by [3H]hypoxanthine uptake; format: functional; conditions: read-out: ED50 (the source's name)
Outline: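 Asynchronous P. falciparum (3D7 or K1) in RPMI 1640 with 20% heat-inactivated human A+ plasma, 0.5% parasitemia and 0.5% hematocrit; compound serially diluted, top final 5 μM, 48 h at 37°C under 5% CO2/5% O2/90% N2, then [8-3H]hypoxanthine 0.3 μCi added for 24 h.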

[16] = system: Salmonella typhimurium; experiment: Toxicity against Salmonella enterica serovar Typhimurium TA100; format: organism-based, Salmonella enterica subsp. enterica serovar Typhimurium; conditions: in vivo
Outline: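 Ames fluctuation test in S. Typhimurium TA98 (frameshift) and TA100 (base substitution), with and without rat liver S9. Tested at 5, 10, 50 and 100 μM plus higher concentrations, 48 wells each, in histidine-free liquid medium for 96 h. Growth read spectrophotometrically by pH-indicator color change. Bacterial cytotoxicity assayed in parallel at the same concentrations.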

[17] = system: Salmonella typhimurium; experiment: Genotoxicity in Salmonella enterica serovar Typhimurium TA98 assessed as increase in number of revertants in presence of rat liver S9 fraction by Ames test; format: toxicity, organism-based; conditions: salmonella enterica subsp. enterica serovar typhimurium
Outline: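 Liquid-culture Ames assay run by a contractor: S. Typhimurium TA98 and TA100 exposed for 96 h in histidine-free medium, with and without rat liver S9, at 5, 10, 50 and 100 μM (plus higher concentrations); growth read spectrophotometrically by pH-indicator colour change. Parallel bacterial cytotoxicity assay at same concentrations.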

[18] = system: Rattus norvegicus; experiment: Toxicity in Plasmodium berghei NK65 infected Sprague-Dawley rat assessed as effect on glucose levels at 50 mg/kg, perorally administered every 12 hrs for 3 days; format: organism-based; parameters: dose 50 mg/kg, route oral; conditions: in vivo, po, in the assay text read “every 8 hrs” for “every 12 hrs”; outline: as §3
[19] = target: Adenosine A2A receptor (Homo sapiens) (UniProt P29274); experiment: Inhibition of adenosine A2A receptor at 10 uM
[20] = target: 5-hydroxytryptamine receptor 5A (Homo sapiens) (UniProt P47898); experiment: Inhibition of 5HT5A receptor at 10 uM; outline: as §4
[21] = Elimination half life in Sprague-Dawley rat at 2 mg/kg, iv; format: ADME, organism-based; parameters: dose 2 mg/kg, route intravenous; conditions: in vivo, read-out: beta t1/2
Outline: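 Three female Sprague-Dawley rats per group (10–12 weeks), jugular-vein catheterized; 2 mg/kg in 3% EtOH-7% Tween 80-90% normal saline given through the catheter. Plasma drawn from the catheter at set times, acetonitrile extraction with internal standard, LC/MS quantification.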

[22] = system: Rattus norvegicus; experiment: Toxicity in Plasmodium berghei NK65 infected Sprague-Dawley rat assessed as effect on glucose levels at 50 mg/kg, perorally administered every 8 hrs for 3 days; format: organism-based; parameters: dose 50 mg/kg, route oral; conditions: in vivo, po; outline: as §3
[23] = target: Neuropeptide Y receptor type 2 (Homo sapiens) (UniProt P49146); experiment: Inhibition of neuropeptide Y2 receptor at 10 uM; outline: as §2
[24] = Inhibition of Potassium channel at 10 uM; outline: as §6
[25] = system: Rattus norvegicus; experiment: Toxicity in Plasmodium berghei NK65 infected Sprague-Dawley rat assessed as effect on renal function at 50 mg/kg, perorally administered every 12 hrs for 3 days; format: organism-based; parameters: dose 50 mg/kg, route oral; conditions: in vivo, po, in the assay text read “every 8 hrs” for “every 12 hrs”; outline: as §3
[26] = target: 5-hydroxytryptamine receptor 1B (Homo sapiens) (UniProt P28222); experiment: Inhibition of 5HT1B receptor at 10 uM; outline: as §4
[27] = system: Rattus norvegicus; experiment: Toxicity in Plasmodium berghei NK65 infected Sprague-Dawley rat assessed as effect on blood counts at 50 mg/kg, perorally administered every 12 hrs for 3 days; format: organism-based; parameters: dose 50 mg/kg, route oral; conditions: in vivo, po; outline: as §3
[28] = system: Plasmodium berghei; experiment: Antiplasmodial activity as reduced parasitaemia against Plasmodium berghei NK65 infected Sprague-Dawley rat at 50 mg/kg every 12 hrs peroral dose for 3 days
[29] = Elimination half life in BALB/c mouse at 50 mg/kg, po; format: ADME, organism-based; parameters: dose 50 mg/kg, route oral; conditions: in vivo, read-out: beta t1/2; outline: as §5

Chain of 5-hydroxytryptamine receptor 5A (Homo sapiens) (P47898 whole entry): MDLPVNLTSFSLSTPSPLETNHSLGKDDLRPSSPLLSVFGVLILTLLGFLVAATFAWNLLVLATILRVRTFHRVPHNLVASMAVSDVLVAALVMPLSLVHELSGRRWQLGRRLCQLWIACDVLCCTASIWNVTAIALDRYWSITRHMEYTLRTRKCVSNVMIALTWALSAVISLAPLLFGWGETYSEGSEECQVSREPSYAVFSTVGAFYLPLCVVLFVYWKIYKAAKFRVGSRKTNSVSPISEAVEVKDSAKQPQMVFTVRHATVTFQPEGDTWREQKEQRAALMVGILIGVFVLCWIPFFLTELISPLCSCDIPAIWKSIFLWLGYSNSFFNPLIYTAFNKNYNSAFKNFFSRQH
Chain of C-C chemokine receptor type 1 (Homo sapiens) (P32246 whole entry): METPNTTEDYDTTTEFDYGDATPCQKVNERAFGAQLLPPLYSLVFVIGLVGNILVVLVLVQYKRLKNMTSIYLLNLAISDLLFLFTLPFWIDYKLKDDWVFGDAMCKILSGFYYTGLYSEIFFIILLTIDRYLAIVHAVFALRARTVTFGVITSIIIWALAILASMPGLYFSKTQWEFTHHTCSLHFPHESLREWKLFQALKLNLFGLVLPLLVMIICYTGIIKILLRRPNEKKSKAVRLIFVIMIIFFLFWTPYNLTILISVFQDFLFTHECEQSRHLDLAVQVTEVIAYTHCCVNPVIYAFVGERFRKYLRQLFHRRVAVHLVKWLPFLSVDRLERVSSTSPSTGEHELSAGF
Chain of Delta-type opioid receptor (Homo sapiens) (P41143 whole entry): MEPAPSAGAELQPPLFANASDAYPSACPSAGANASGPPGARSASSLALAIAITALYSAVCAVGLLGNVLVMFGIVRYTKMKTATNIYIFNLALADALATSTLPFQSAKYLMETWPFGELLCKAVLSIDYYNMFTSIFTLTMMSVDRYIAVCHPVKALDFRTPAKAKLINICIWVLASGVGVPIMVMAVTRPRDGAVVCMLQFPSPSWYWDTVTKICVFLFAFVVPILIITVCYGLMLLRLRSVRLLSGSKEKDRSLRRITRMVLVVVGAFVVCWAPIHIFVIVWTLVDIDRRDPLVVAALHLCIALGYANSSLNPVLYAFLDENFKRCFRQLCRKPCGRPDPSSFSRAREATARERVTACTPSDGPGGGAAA
Chain of Cholecystokinin receptor type A (Homo sapiens) (P32238 whole entry): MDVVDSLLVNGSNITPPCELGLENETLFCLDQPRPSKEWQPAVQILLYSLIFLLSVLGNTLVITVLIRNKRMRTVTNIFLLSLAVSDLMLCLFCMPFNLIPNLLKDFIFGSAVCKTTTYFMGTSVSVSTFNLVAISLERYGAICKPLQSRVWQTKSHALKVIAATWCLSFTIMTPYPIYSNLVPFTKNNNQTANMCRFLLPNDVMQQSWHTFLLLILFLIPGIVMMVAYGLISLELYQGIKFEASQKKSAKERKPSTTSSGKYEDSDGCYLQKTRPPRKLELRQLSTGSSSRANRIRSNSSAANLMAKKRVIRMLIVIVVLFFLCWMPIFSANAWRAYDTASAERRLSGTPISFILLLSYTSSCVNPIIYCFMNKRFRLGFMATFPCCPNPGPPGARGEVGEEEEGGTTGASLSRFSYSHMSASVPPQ
Chain of Galanin receptor type 2 (Homo sapiens) (O43603 whole entry): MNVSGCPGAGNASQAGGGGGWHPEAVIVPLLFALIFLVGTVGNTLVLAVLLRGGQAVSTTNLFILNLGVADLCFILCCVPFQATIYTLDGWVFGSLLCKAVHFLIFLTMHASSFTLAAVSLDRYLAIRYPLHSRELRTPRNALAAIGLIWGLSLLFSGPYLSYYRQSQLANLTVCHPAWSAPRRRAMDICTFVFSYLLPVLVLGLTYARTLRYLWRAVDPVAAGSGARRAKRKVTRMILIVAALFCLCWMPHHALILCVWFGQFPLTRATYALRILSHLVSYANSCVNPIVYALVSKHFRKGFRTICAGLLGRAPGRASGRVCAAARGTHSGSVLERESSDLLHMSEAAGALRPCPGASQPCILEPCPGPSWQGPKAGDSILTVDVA
Chain of Histamine H1 receptor (Homo sapiens) (P35367 whole entry): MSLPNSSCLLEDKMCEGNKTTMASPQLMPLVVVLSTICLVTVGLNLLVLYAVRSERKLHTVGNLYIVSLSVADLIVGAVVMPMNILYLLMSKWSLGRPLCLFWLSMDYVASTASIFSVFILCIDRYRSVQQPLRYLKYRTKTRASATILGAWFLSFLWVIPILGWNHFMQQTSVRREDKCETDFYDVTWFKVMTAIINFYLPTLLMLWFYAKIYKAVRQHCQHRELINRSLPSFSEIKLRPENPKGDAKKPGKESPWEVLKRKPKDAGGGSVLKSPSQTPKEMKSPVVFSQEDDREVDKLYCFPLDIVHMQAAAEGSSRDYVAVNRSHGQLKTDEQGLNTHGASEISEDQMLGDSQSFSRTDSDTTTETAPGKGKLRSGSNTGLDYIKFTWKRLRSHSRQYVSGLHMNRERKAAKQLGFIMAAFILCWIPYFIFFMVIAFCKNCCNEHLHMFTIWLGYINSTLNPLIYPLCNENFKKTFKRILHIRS
Chain of 5-hydroxytryptamine receptor 1B (Homo sapiens) (P28222 whole entry): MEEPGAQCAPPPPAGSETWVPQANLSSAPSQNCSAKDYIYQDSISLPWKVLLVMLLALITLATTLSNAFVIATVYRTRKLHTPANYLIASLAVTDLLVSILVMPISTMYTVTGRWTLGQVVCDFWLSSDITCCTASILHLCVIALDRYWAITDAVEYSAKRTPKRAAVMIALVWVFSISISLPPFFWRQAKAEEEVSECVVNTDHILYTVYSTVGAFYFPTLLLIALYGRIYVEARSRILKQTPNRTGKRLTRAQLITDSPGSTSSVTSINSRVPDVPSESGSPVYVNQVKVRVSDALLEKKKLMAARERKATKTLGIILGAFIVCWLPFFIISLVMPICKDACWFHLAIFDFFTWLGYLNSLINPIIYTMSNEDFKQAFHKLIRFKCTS
Chain of Adenosine A2A receptor (Homo sapiens) (P29274 whole entry, looked up): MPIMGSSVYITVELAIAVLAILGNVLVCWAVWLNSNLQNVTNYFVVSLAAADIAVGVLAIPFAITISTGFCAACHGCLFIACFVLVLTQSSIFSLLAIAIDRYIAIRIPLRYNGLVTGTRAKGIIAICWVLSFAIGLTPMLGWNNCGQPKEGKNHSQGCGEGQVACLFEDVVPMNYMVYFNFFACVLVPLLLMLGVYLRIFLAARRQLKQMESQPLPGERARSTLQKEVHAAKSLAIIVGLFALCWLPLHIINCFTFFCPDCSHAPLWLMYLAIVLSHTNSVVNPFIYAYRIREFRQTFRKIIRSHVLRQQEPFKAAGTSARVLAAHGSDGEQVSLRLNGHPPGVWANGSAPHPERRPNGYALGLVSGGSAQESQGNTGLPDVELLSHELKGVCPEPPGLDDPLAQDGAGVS
Chain of Alpha-2A adrenergic receptor (Homo sapiens) (P08913 whole entry): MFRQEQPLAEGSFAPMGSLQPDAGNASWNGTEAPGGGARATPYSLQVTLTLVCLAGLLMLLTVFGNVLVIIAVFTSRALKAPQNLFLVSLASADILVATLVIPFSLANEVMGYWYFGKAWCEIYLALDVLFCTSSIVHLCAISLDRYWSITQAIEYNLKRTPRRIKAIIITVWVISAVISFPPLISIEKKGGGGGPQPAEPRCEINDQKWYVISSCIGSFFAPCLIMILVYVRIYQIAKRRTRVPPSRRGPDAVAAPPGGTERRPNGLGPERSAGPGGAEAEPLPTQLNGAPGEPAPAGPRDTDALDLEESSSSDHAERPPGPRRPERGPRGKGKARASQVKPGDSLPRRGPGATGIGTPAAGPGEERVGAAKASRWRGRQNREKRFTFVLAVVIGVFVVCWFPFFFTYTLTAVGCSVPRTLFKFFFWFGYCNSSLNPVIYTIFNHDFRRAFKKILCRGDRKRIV
Chain of 5-hydroxytryptamine receptor 7 (Homo sapiens) (P34969 whole entry): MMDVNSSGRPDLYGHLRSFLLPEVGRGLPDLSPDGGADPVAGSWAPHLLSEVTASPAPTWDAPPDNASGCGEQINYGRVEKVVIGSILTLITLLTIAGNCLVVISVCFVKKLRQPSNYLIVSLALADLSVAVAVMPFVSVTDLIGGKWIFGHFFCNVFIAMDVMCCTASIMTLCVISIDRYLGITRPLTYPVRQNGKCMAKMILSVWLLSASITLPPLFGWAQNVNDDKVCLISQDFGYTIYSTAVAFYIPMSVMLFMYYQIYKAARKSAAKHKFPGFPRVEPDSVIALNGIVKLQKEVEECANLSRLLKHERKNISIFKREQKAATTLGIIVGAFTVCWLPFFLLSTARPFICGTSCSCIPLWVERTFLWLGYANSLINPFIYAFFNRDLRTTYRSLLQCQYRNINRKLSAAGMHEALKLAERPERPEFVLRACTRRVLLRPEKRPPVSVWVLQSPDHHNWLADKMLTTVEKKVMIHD
Chain of Neuropeptide Y receptor type 2 (Homo sapiens) (P49146 whole entry): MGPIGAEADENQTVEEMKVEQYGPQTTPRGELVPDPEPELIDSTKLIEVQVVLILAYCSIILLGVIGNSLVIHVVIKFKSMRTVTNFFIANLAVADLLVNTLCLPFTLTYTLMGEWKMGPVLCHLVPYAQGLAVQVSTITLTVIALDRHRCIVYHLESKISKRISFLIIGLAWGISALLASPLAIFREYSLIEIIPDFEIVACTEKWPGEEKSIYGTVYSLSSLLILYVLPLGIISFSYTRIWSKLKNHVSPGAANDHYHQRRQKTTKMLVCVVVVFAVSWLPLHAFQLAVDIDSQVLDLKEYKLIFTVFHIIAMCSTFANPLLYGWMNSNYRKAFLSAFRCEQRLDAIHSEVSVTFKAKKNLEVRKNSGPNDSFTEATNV
Chain of Kappa-type opioid receptor (Homo sapiens) (P41145 whole entry): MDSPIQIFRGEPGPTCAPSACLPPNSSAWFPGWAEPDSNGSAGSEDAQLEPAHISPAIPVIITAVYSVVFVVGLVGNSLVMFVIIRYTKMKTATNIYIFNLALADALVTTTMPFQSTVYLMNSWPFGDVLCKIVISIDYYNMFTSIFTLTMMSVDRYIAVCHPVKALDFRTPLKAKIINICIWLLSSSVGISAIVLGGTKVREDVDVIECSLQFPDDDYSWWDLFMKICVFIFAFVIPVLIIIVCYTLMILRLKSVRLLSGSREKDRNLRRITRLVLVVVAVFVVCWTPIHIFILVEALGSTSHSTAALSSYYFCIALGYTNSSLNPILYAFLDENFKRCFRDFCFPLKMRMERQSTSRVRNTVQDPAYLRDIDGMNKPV

COC(=O)N1CCC(CN(C2Cc3cc(C#N)ccc3N(Cc3cncn3C)C2)S(=O)(=O)c2ccccn2)CC1 (centres undefined)
4.5 µM: Cmax [13]
15 nM: EC50 [1]
18 nM: EC50 [15]
17 min: half-life [21]
16 nM: EC50 [8]
18 min: half-life [29]
Non-toxic: Activity [4] | Activity [11] | Activity [16] | Activity [17] | Activity [18] | Activity [22] | Activity [25] | Activity [27]
inactive: inhibition [2] | inhibition [3] | inhibition [5] | inhibition [6] | inhibition [7] | inhibition [9] | inhibition [10] | inhibition [12] | inhibition [14] | inhibition [19] | inhibition [20] | inhibition [23] | inhibition [24] | inhibition [26] | Activity [28]
